The subject of one assay is HepG2. In words: cells. The note with it: Homo sapiens, HepG2, 72 h.
Assay [1] relates to MDA-MB-231. The assay is described as follows: cells. To be noted: Homo sapiens, MDA-MB-231, 72 h.
Assay [2] deals with Proto-oncogene tyrosine-protein kinase Src (Homo sapiens, UniProt P12931).
Assay [3] deals with MDA-MB-231. In words: Induction of apoptosis in human MDA-MB-231 cells assessed as viable cells at 0.3 uM after 48 hrs by annexin V-FITC/propidium iodide staining-based flow cytometric analysis (reference value: 94.4%). The note with it: MDA-MB-231, 48 h, read-out: Activity. The assay is classed as functional. In general terms: In flow cytometry, cells or beads pass a laser one at a time.

Assay [4] has as its system MDA-MB-231. The assay is described as follows: Antiinvasive activity against human MDA-MB-231 cells at 0.1 uM after 24 hrs by transwell assay. Format: functional, cell-based.
The subject of assay [5] is MDA-MB-231. In words: Antiproliferative activity against human MDA-MB-231 cells assessed as inhibition of colony formation at >0.01 uM after 12 days by crystal violet staining-based assay. Format: functional, cell-based. An outline of the steps: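 MDA-MB-231 cells plated at 5000 per well and treated the next day with vehicle or compound, medium refreshed every 4 days; after 12 days, colonies fixed in methanol, crystal violet stained and photographed.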

Assay [6] deals with MDA-MB-231. The assay is described as follows: Effect on AKT phosphorylation in human MDA-MB-231 cells at 0.001 to 1 uM after 20 hrs by Western blot analysis. The assay is classed as cell-based. The method in brief:
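MDA-MB-231 cells exposed to a concentration series for 20 h at 37 °C, lysed in RIPA with protease inhibitor cocktail, cleared by centrifugation, protein quantified by Bradford, resolved by SDS-PAGE, transferred to PVDF and immunoblotted.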

Assay [7] concerns MDA-MB-231. The assay is described as follows: Induction of apoptosis in human MDA-MB-231 cells assessed as early apoptotic cells at 0.3 uM after 24 hrs by annexin V-FITC/propidium iodide staining-based flow cytometric analysis (reference value: 1.58%). The assay is classed as functional.
Assay [8] deals with MDA-MB-231. In words: Cell cycle arrest in human MDA-MB-231 cells assessed as accumulation at G0/G1 phase at 0.3 uM after 24 to 48 hrs by flow cytometric analysis. Format: functional, cell-based.
Assay [9] deals with MDA-MB-231. The assay is described as follows: Antitumor activity against human MDA-MB-231 cells xenografted in SCID mouse assessed as tumor growth inhibition at 40 mg/kg/day administered for 18 days measured every 3 days during compound dosing. Format: functional, organism-based. A general note: In xenograft studies the graft and the host belong to different species.
In assay [10] the test system is MDA-MB-231. The assay is described as follows: Antimigratory activity against human MDA-MB-231 cells at 0.03 to 0.3 uM after 20 hrs by wound healing assay. The assay is classed as functional, cell-based. An outline of the steps:
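MDA-MB-231 monolayers grown to confluence, scratched with a sterile pipet tip, rinsed with saline, then kept in DMEM containing vehicle or compound; wound images taken after 20 h and analysed.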

For assay [11], the system named is MDA-MB-231. In words: Induction of apoptosis in human MDA-MB-231 cells assessed as early apoptotic cells at 0.3 uM after 48 hrs by annexin V-FITC/propidium iodide staining-based flow cytometric analysis (reference value: […]). Format: functional.
In assay [12] the test system is MDA-MB-231. The assay is described as follows: Induction of apoptosis in human MDA-MB-231 cells assessed as viable cells at 0.3 uM after 24 hrs by annexin V-FITC/propidium iodide staining-based flow cytometric analysis (reference value: 95.5%). The assay is classed as functional. To be noted: MDA-MB-231, 24 h, read-out: Activity.
Assay [13] has as its system MDA-MB-231. In words: Induction of apoptosis in human MDA-MB-231 cells assessed as late apoptotic cells at 0.3 uM after 48 hrs by annexin V-FITC/propidium iodide staining-based flow cytometric analysis (reference value: 4.25%). Format: functional.
The test system of assay [14] is MDA-MB-231. The assay is described as follows: Induction of apoptosis in human MDA-MB-231 cells assessed as late apoptotic cells at 0.3 uM after 24 hrs by annexin V-FITC/propidium iodide staining-based flow cytometric analysis (reference value: 2.67%). Format: functional.
Assay [15] has as its system MDA-MB-231. The assay is described as follows: Inhibition of ERK phosphorylation in human MDA-MB-231 cells at 0.001 to 1 uM after 20 hrs by Western blot analysis. Format: cell-based. An outline of the steps:
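MDA-MB-231 cells exposed to a concentration series for 20 h at 37 °C, then washed in ice-cold saline and lysed in RIPA buffer with protease cocktail. Lysates were cleared at 12 000 rpm for 10 min at 4 °C and protein measured by Bradford. Equal protein was run on SDS-PAGE, transferred to PVDF and immunoblotted for phospho-proteins.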
Background: In western blotting, separated proteins are transferred to a membrane and probed.

Assay [16] deals with MDA-MB-231. The assay is described as follows: Potency index, ratio of ponatinib IC50 to compound IC50 for human MDA-MB-231 cells. Format: functional.
Assay [17] concerns MDA-MB-231. The assay is described as follows: Potency index, ratio of dasatinib IC50 to compound IC50 for human MDA-MB-231 cells. Format: functional.
Assay [18] has as its system MDA-MB-231. In words: Antitumor activity against human MDA-MB-231 cells xenografted in SCID mouse assessed as tumor growth inhibition at 10 mg/kg/week, iv administered for 18 days measured every 3 days during compound dosing. The assay is classed as functional, organism-based. The method in brief: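 SCID mice (5–6 weeks) given subcutaneous injections of 5 ×10^6 MDA-MB-231 cells; at 150–200 mm3 tumors, randomized into 6 groups of 6; oral daily dosing (vehicle 25% PEG400 + 5% DMSO in sterile water), paclitaxel 10 mg/kg/week by tail vein; tumors measured every 3 days, volume = ab²/2; side effects monitored daily.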

Activity calls are given as the source filed them. The rule behind the calls is not given here.

Sequence of Proto-oncogene tyrosine-protein kinase Src (P12931 2-536 limits assumed): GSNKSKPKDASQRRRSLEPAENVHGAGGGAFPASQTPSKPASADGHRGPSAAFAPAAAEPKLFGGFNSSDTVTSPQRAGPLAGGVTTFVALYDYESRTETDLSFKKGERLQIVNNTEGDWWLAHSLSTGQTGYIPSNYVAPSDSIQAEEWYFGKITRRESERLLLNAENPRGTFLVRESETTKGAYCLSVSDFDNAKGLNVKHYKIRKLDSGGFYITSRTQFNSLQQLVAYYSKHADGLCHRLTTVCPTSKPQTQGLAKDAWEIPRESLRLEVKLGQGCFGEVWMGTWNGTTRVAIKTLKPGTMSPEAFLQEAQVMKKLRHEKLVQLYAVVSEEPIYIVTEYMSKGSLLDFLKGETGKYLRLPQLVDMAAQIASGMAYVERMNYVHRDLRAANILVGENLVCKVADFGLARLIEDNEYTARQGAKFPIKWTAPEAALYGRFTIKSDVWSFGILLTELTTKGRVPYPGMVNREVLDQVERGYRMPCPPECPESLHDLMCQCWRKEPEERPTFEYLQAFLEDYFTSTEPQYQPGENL

What is called IC50 is the point on the concentration scale where inhibition reaches its midpoint. Higher therefore signals lower potency. In the case of `CCc1ccc(C(=O)Nc2ccc(CN3CCN(C)CC3)c(C(F)(F)F)c2)cc1C#Cc1nn(CC)c2ncnc(N)c12`, the IC50 in the assay on HepG2 was over 5000 nM; in the assay with MDA-MB-231 [1], 418 nM.

Regarding `CCn1nc(C#Cc2cc(C(=O)Nc3ccc(CN4CCN(C)CC4)c(C(F)(F)F)c3)ccc2OC)c2c(N)ncnc21`, the values for the IC50 with HepG2 and with MDA-MB-231 [1] were 4640 nM and 321 nM, respectively.

As to `Cc1ccc(C(=O)Nc2ccc(CN3CCN(C)CC3)c(C(F)(F)F)c2)cc1C#Cc1nn(C2CCNCC2)c2ncnc(N)c12`, the 50% inhibitory concentration (IC50) is over 5000 nM in the assay on HepG2 and 12 nM in [2].

On to `Cc1ccc(C(=O)Nc2ccc(CN3CCN(C)CC3)c(Cl)c2)cc1C#Cc1nn(C(C)C)c2ncnc(N)c12`, for which the concentration for half-maximal inhibition (IC50) with HepG2 came to 3540 nM; in assay [2] it was 2 nM; in the assay on MDA-MB-231 [1] it was 57 nM.

For `Cc1ccc(C(=O)Nc2ccc(CN3CCN(C)CC3)c(C(F)(F)F)c2)cc1C#Cc1nn(C2CCCC2)c2ncnc(N)c12`, the IC50 in the assay with HepG2 was over 5000 nM; in the assay on MDA-MB-231 [1] it was 65 nM.

Turning to `Cc1nc(Nc2ncc(C(=O)Nc3c(C)cccc3Cl)s2)cc(N2CCN(CCO)CC2)n1.O` [DASATINIB], the viability at 0.3 µM stood at 82.9% with MDA-MB-231 [3] and 90.4% in the assay on MDA-MB-231 [12]. Besides, the result with MDA-MB-231 [4], in the assay with MDA-MB-231 [8] and with MDA-MB-231 [10] was Active. The inhibition entry in the assay on MDA-MB-231 [5] was “Active”. Further, in the assay on MDA-MB-231 [6], the outcome was inactive. Besides, the Activity is 2.64% with MDA-MB-231 [7], 6.31% in the assay with MDA-MB-231 [11], 9.84% in the assay on MDA-MB-231 [13] and 4.73% in the assay with MDA-MB-231 [14]. Also, the half-maximal inhibitory concentration (IC50) was over 5000 nM in the assay with HepG2 and 178 nM in the assay on MDA-MB-231 [1]. In the assay with MDA-MB-231 [9], the TGI result is “Active”. Moreover, the inhibition entry with MDA-MB-231 [15] was “inactive”.

`Cc1ccc(C(=O)Nc2ccc(CN3CCN(C)CC3)c(C(F)(F)F)c2)cc1C#Cc1nn(C)c2ncnc(N)c12`: the figures for the IC50 in the assay with HepG2 and in the assay with MDA-MB-231 [1] were over 5000 nM and 20 nM, respectively.

`Cc1ccc(C(=O)Nc2ccc(CN3CCN(C)CC3)c(C(F)(F)F)c2)cc1C#Cc1cnc2cccnn12` [PONATINIB]: the values for the concentration for half-maximal inhibition (IC50) with HepG2 and with MDA-MB-231 [1] were over 5000 nM and 156 nM, respectively.

For the compound `Cc1ccc(C(=O)Nc2ccc(CN3CCN(C)CC3)c(C(F)(F)F)c2)cc1C#Cc1nn(C(C)C)c2ncnc(N)c12`, the “Ratio IC50” value in the assay on MDA-MB-231 [16] and in the assay with MDA-MB-231 [17] was 2.5 each time. Besides, the IC50 in the assay with HepG2 is over 5000 nM; in assay [2], 2 nM; in the assay with MDA-MB-231 [1], 69 nM.

As to `Cc1ccc(C(=O)Nc2ccc(CN3CCN(CCO)CC3)c(C(F)(F)F)c2)cc1C#Cc1nn(C(C)C)c2ncnc(N)c12`, the concentration for half-maximal inhibition (IC50) with HepG2 came out at 1770 nM; in [2], 4 nM; in the assay with MDA-MB-231 [1], 50 nM.

Turning to `Cc1ccc(C(=O)Nc2ccc(CN3CCN(C)CC3)c(C(F)(F)F)c2)cc1C#Cc1nn(C2CCC2)c2ncnc(N)c12`, the IC50 in the assay on HepG2 is over 5000 nM; with MDA-MB-231 [1], 28 nM.

In the case of `CCn1nc(C#Cc2cc(C(=O)Nc3ccc(CN4CCN(C)CC4)c(C(F)(F)F)c3)ccc2C(C)C)c2c(N)ncnc21`, the IC50 with HepG2 is over 5000 nM; in assay [2] it was 1410 nM; in the assay on MDA-MB-231 [1] it was 1220 nM.

`Cc1ccc(C(=O)Nc2cccc(C(F)(F)F)c2)cc1C#Cc1nn(C(C)C)c2ncnc(N)c12`: the IC50 was over 5000 nM with HepG2 and 103 nM in the assay on MDA-MB-231 [1].

On to `CC(=O)O[C@H]1C(=O)[C@@]2(C)[C@H]([C@H](OC(=O)c3ccccc3)[C@]3(O)C[C@H](OC(=O)[C@H](O)[C@@H](NC(=O)c4ccccc4)c4ccccc4)C(C)=C1C3(C)C)[C@]1(OC(C)=O)CO[C@@H]1C[C@@H]2O`, for which, in the assay on MDA-MB-231 [18], the TGI entry was “Active”.

In the case of `COCn1nc(C#Cc2cc(C(=O)Nc3ccc(CN4CCN(C)CC4)c(C(F)(F)F)c3)ccc2C)c2c(N)ncnc21`, the results for the IC50 in the assay on HepG2 and with MDA-MB-231 [1] were over 5000 nM and 51 nM, respectively.

On to `CCN1CCN(Cc2ccc(NC(=O)c3ccc(C)c(C#Cc4nn(C(C)C)c5ncnc(N)c45)c3)cc2C(F)(F)F)CC1`, for which the 50% inhibitory concentration (IC50) in the assay on HepG2 was over 5000 nM; in assay [2] it was 2 nM; in the assay on MDA-MB-231 [1] it was 56 nM.

For `CCn1nc(C#Cc2cc(C(=O)Nc3ccc(CN4CCN(C)CC4)c(C(F)(F)F)c3)ccc2F)c2c(N)ncnc21`, the figures for the 50% inhibitory concentration (IC50) in the assay on HepG2 and in the assay with MDA-MB-231 [1] were over 5000 nM and 1740 nM, respectively.

With `Cc1ccc(C(=O)Nc2ccc(CN3CCN(C)CC3)c(Br)c2)cc1C#Cc1nn(C(C)C)c2ncnc(N)c12`, the 50% inhibitory concentration (IC50) in the assay on HepG2 turned out to be 1830 nM; in assay [2], 1 nM; in the assay on MDA-MB-231 [1] it was 40 nM.

Regarding `CCn1nc(C#Cc2cc(C(=O)Nc3ccc(CN4CCN(C)CC4)c(C(F)(F)F)c3)ccc2O)c2c(N)ncnc21`, the IC50 in the assay with HepG2 and in the assay on MDA-MB-231 [1] was over 5000 nM each time.

On to `C=CC(=O)N1CCC(n2nc(C#Cc3cc(C(=O)Nc4ccc(CN5CCN(C)CC5)c(C(F)(F)F)c4)ccc3C)c3c(N)ncnc32)CC1`, for which the half-inhibitory concentration (IC50) is over 5000 nM with HepG2 and 14 nM in the assay on MDA-MB-231 [1].

With `Cc1ccc(C(=O)Nc2ccc(CN3CCOCC3)c(C(F)(F)F)c2)cc1C#Cc1nn(C(C)C)c2ncnc(N)c12`, the concentration for half-maximal inhibition (IC50) in the assay on HepG2 was over 5000 nM; in assay [2] it was 21 nM; in the assay on MDA-MB-231 [1] it was 1520 nM.

With `CCn1nc(C#Cc2cccc(C(=O)Nc3ccc(CN4CCN(C)CC4)c(C(F)(F)F)c3)c2)c2c(N)ncnc21`, the half-maximal inhibitory concentration (IC50) with HepG2 was over 5000 nM; with MDA-MB-231 [1], 24 nM.

For the compound `CCn1nc(C#Cc2cc(C(=O)Nc3ccc(CN4CCN(C)CC4)c(C(F)(F)F)c3)ccc2Cl)c2c(N)ncnc21`, the IC50 in the assay on HepG2 was over 5000 nM; with MDA-MB-231 [1], 52 nM.

Turning to `Cc1ccc(C(=O)Nc2ccc(CN3CCN(C)CC3)c(C(F)(F)F)c2)cc1C#Cc1nn(C2CCN(C(=O)OC(C)(C)C)CC2)c2ncnc(N)c12`, the half-inhibitory concentration (IC50) is over 5000 nM with HepG2 and 145 nM in the assay on MDA-MB-231 [1].

In the case of `Cc1ccc(C(=O)Nc2ccc(CN3CCN(C)CC3)cc2)cc1C#Cc1nn(C(C)C)c2ncnc(N)c12`, the IC50 is 4700 nM in the assay on HepG2 and 270 nM in the assay with MDA-MB-231 [1].

The record behind these values is ChEMBL document CHEMBL3425429.
